Reference: ChEMBL document CHEMBL1141456, “Ca2+ channel alpha2-delta ligands for the treatment of neuropathic pain” (J Med Chem, 2007)

Legend:
[1] = Displacement of [3H]gabapentin from alpha2-delta calcium channel in pig brain; design: species or system Sus scrofa
Summary of the method: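 Competition binding of [3H]gabapentin to partially purified pig forebrain membranes. IC50, in nM, is the concentration giving half-maximal inhibition of specific [3H]gabapentin binding.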

[2] = Dissociation constant, pKa of the compound; type: physicochemical

For `NCC1(Cc2n[nH]c(=O)o2)CCCCC1`, which IC50 [1] is on record?
Its IC50 is > 10000 nM.

What about the pKa [2] of the same molecule?
Its pKa is 7.18.

For `NCC1(Cc2nnn[nH]2)CCCCC1`, which IC50 [1] is on record?
The IC50 was 100 nM.

For `Cn1nnnc1CC1(CN)CCCCC1`, which IC50 [1] is on record?
Its IC50 is > 10000 nM.

Which IC50 [1] does the source give for `NCC1(Cc2nnn[nH]2)CCCCCC1` here?
The IC50 was 100 nM.

With `CC(C)CC(CN)c1nnn[nH]1` (stereo not given) as the molecule, how does the IC50 [1] read?
Its IC50 is 170 nM.

What about the pKa [2] of the same molecule?
The pKa was 3.74.

For `NCC1(Cc2noc(=O)[nH]2)CCCCC1`, which pKa [2] is on record?
The pKa was 5.24.

Which IC50 [1] does the source give for `NCC1(CC(=O)O)CCCCC1` [GABAPENTIN] here?
Its IC50 is 87 nM.

What about the pKa [2] of the same molecule?
The pKa was 4.1.
